Results from BindingDB's records for doi:10.1016/j.bmcl.2019.08.010 (Stanford University, 2019).

Target: T1, Uridine-cytidine kinase 2 (Homo sapiens, UniProt Q9BZX2)
T1 sequence (Q9BZX2 whole entry): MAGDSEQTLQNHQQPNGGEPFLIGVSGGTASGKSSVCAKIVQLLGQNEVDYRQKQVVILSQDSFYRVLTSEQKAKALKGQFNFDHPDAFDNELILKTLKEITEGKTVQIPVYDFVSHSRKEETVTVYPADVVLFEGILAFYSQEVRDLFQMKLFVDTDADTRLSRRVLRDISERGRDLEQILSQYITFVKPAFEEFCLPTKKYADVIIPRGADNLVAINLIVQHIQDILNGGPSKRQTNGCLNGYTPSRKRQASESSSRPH
Test: Inhibition of C-terminally His6-tagged human UCK2 expressed in Escherichia coli BL21(DE3) cells incubated for 15 mins before ATP addition and measured after 60 mins by ADP-Glo kinase assay
Summary of the method: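 His6-tagged UCK2 (C-terminal tag), purified by Ni-NTA then ion exchange; UCK2 phosphorylates uridine with ATP and ADP-Glo measures the ADP formed, after depleting leftover ATP, as luciferase luminescence. Run in 1536-well format with 0.5 mg/mL BSA, DMSO up to 3%. Primary screen at 33 μM with hit cut-off of 3 SD of the negative control. Confirmation used 8 half-log concentrations, 0.05–167 µM.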

IC50: 137 µM
SMILES: Cc1ccccc1NC(=O)CSCn1[nH]nc2c(=O)nc(Cc3ccc(F)cc3)nc1-2
